73 molecules from ChEMBL document CHEMBL1126041, “Leukotriene B4 receptor antagonists: the LY255283 series of hydroxyacetophenones” (J Med Chem, 1992) can be followed below.

For test [1], the target named is Leukotriene B4 receptor 1 (Homo sapiens) (UniProt Q15722). Kind of test: Inhibition of binding of [3H]LTB4 to the leukotriene B4 receptor of human peripheral neutrophils (PMN) at a concentration of 10 uM. In a few lines:
(§1)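 Neutrophils isolated by Ficoll-Hypaque centrifugation, dextran 70 sedimentation and hypotonic lysis (≥90% neutrophils, ≥90% viable), 2 × 10^7 cells/mL in Hank's balanced salt solution with 0.1% ovalbumin. Compound in DMSO plus 2.65 nM [3H]LTB4 (stock), 10 min at 4 °C. Cells spun through dibutyl/dinonyl phthalate (7:2), pellet counted by scintillation. Triplicate incubations averaged. Reported as % inhibition of specific binding; nonspecific binding taken with >2000-fold excess unlabeled LTB4.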

Test [2] shares this target. Kind of test: Inhibition of [3H]LTB4 binding to leukotriene B4 receptor from human peripheral neutrophils (PMN), at a concentration of 1 uM. The gist of the method: as §1
Test [3] deals with Leukotriene B4 receptor (Homo sapiens) (UniProt Q9NPC1+Q15722). Kind of test: Inhibition of [3H]LTB4 binding to leukotriene B4 receptor of human peripheral neutrophils (PMN) at a concentration of 0.1 uM. The test is classed as protein assay. The gist of the method:
as §1

Sequence of Leukotriene B4 receptor 1 (Homo sapiens) (Q15722 whole entry): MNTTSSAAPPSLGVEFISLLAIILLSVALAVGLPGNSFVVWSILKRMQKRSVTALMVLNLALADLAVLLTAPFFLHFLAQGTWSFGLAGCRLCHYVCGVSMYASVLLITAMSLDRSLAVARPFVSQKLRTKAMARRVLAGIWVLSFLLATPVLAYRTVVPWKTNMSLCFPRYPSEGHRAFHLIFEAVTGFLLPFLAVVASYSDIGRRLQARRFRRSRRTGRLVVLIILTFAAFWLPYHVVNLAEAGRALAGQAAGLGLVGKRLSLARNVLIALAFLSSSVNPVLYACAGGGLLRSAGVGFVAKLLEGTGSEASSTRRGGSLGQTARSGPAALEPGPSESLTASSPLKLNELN
Sequence of Leukotriene B4 receptor (Homo sapiens) (Q15722 whole entry, looked up): as the sequence (Q15722 whole entry) above
Sequence of Leukotriene B4 receptor (Homo sapiens) (Q9NPC1 whole entry, looked up): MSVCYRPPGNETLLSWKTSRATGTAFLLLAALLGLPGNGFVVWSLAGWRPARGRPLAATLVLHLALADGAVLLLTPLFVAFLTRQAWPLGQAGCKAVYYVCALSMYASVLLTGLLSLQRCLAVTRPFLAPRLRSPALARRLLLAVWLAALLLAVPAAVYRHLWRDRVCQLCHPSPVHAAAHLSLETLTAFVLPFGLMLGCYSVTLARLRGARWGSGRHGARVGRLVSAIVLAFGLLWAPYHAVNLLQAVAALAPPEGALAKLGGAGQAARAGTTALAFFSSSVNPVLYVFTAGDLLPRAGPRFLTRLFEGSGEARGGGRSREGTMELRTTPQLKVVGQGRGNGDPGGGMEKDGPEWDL

`C=CCCCCOc1cc(O)c(C(C)=O)cc1CC=C`: the figures for the inhibition in test [1] and in test [2] were 73% and 27%, respectively.
On the same counts, the results for `C=CCc1cc(C(C)=O)c(O)cc1OCCCC` are 32% and 8%.
The corresponding values for `CCCc1c(OCCCCC#N)ccc(C(C)=O)c1O` are 0% and 9%.
On the same counts, the results for `C=CCc1cc(C(C)=O)c(O)cc1OCCCCCCCCC#N` are 86% and 50%.
For the molecule `C=CCc1cc(C(C)=O)c(O)cc1OCCCCCCC`, the figures for the inhibition in test [1] and in test [2] were 31% and 8%, respectively.
On the same counts, the results for `CCCc1cc(C(C)=O)c(O)c(CCC)c1OCCCCC#N` are 0% and 0%.
On the same counts, the results for `CCc1cc(C(C)=O)c(O)cc1OCCCCCn1cncn1` are 82% and 30%.
The corresponding values for `CCc1cc(C(C)=O)c(O)cc1OCCCCCCSC` are 71% and 14%.
Take `C=CCc1cc(C(C)=O)c(O)cc1OCCCCCC(C)(C)O`: the results for the inhibition in test [1] and in test [2] were 98% and 60%, respectively.
On the same counts, the results for `CCc1cc(C(C)=O)c(O)cc1OCCCCN1CCOCC1` are 32% and 9%.
For the molecule `CCc1cc(C(C)=O)c(O)cc1OCCCCC(C)(C)c1nnn[nH]1`, the inhibition in test [3] is 17%; in test [2], 66%.
`C=CCc1cc(C(C)=O)c(O)cc1OCCCCO`: the figures for the inhibition in test [1] and in test [2] were 48% and 9%, respectively.
The corresponding values for `C=CCc1cc(C(C)=O)c(O)cc1OCCCCCC(N)=O` are 88% and 37%.
Take `CCCc1cc(C(C)=O)c(O)cc1OCCCCC#N`: the inhibition in test [1] came to 84%; in test [2], 37%.
The corresponding values for `CCc1cc(C(C)=O)c(O)cc1OCCCCN(C)C` are 4% and 3%.
The corresponding values for `CC(=O)c1cc(C(C)(C)C)c(OCCCCCC(C)(C)C#N)cc1O` are 1% and 2%.
The corresponding values for `C=CCc1cc(C(=O)c2ccccc2)c(O)cc1OCCCCC#N` are 33% and 5%.
Take `CC(=O)c1ccc(OCCCCC#N)cc1O`: the inhibition in test [1] and in test [2] was 0% throughout.
In the case of `C=CCc1cc(C(C)=O)c(O)cc1OCc1ccc(C#N)cc1`, the results for the inhibition in test [1] and in test [2] were 22% and 28%, respectively.
Regarding `C=CCc1cc(C(C)=O)c(O)cc1OCCCCCC(=O)OC`, the inhibition worked out at 106% in test [1] and 65% in test [2].
Turning to `C=CCc1cc(C(=O)CCCCCCCCC)c(O)cc1OCCCCC#N`, the inhibition in test [1] turned out to be 10%; in test [2], 7%.
On the same counts, the results for `C=CCc1cc(C(C)=O)c(O)cc1OCCCCCC` are 50% and 9%.
The corresponding values for `CCC1(c2ccc(N)cc2)CCC(=O)NC1=O` (stereo unspecified) are 82% and 29%.
As for `CCc1cc(C(C)=O)c(O)c(C)c1OCCCCCC(C)(C)c1nnn[nH]1`, the inhibition in test [1] amounted to 42%; in test [2], 9%.
On the same counts, the results for `COCc1cc(C(C)=O)c(O)cc1OCCCCCCC#N` are 47% and 7%.
In the case of `C=CCc1cc(C(C)=O)c(O)cc1OCCCCCCCC#N`, the inhibition worked out at 88% in test [1] and 52% in test [2].
On the same counts, the results for `C=CCc1cc(C(C)=O)c(O)cc1OCCCC#N` are 47% and 6%.
Turning to `C=CCc1ccc(O)cc1OCCCCC#N`, the inhibition in test [1] was 29%; in test [2], 9%.
On the same counts, the results for `CCc1cc(C(C)=O)c(O)cc1OCCCCCCC(=O)O` are 87% and 38%.
Take `C=CCc1cc(C(C)=O)c(O)cc1OCCCCCCC#N`: the inhibition in test [1] was 97%; in test [2], 63%.
The corresponding values for `C=CCc1cc(C(C)=O)c(O)cc1OCCCCCCCCCCC#N` are 50% and 14%.
The corresponding values for `C=CCc1cc(C(C)=O)c(O)cc1OCCCCCC(=O)NO` are 85% and 28%.
Take `CCc1cc(C(C)=O)c(O)cc1OCCCCCCc1nnn[nH]1`: the results for the inhibition in test [1] and in test [2] were 91% and 60%, respectively.
On the same counts, the results for `C=CCc1cc(C(C)=O)c(O)cc1OCc1cccc(CC#N)c1` are 16% and 0%.
The corresponding values for `CCc1cc(C(C)=O)c(O)cc1OCCCCCCC#N` are 103% and 73%.
Take `C=CCc1cc(C(C)=O)c(O)cc1OCC#N`: the results for the inhibition in test [1] and in test [2] were 20% and 2%, respectively.
On the same counts, the results for `CCCc1cc(C(C)=O)c(O)cc1OCCCCCC(=O)O` are 73% and 24%.
On the same counts, the results for `CCc1cc(C(C)=O)c(O)cc1OCCCCCCC(=O)NC` are 97% and 54%.
The corresponding values for `C=CCc1cc(C(C)=O)c(O)cc1OCCCCC` are 60% and 23%.
For the molecule `CCc1cc(C(C)=O)c(O)cc1OCCCCCCS(C)(=O)=O`, the values for the inhibition in test [1] and in test [2] were 99% and 62%, respectively.
On the same counts, the results for `CCc1cc(C(C)=O)c(O)cc1OCc1ccc(C(=O)O)cc1` are 22% and 0%.
On the same counts, the results for `CC(=O)c1cc(C=O)c(OCCCCC#N)cc1O` are 6% and 3%.
Regarding `CC(=O)c1cc(CC2CO2)c(OCCCCC#N)cc1O` (stereo unspecified), the inhibition stood at 62% in test [1] and 24% in test [2].
On the same counts, the results for `CCc1cc(C(C)=O)c(O)cc1OCCCCCCC(=O)N(C)C` are 100% and 61%.
On to `CCc1cc(C(C)=O)c(O)cc1OCCCCCCCC(C)(C)c1nnn[nH]1`, for which the inhibition in test [3] amounted to 49%; in test [2], 96%.
As to `C=CCc1cc(C(C)=O)c(O)cc1OCCCCCC(C)=O`, the figures for the inhibition in test [1] and in test [2] were 98% and 58%, respectively.
On the same counts, the results for `CCc1cc(C(C)=O)c(O)cc1OCCCCC#N` are 92% and 57%.
Take `CCc1cc(C(C)=O)c(O)cc1OCCCCCCC(C)(C)c1nnn[nH]1`: the inhibition in test [3] was 13%; in test [2] it was 67%.
As to `CCCc1cc(C(C)=O)c(O)cc1OCCCCNC(C)=O`, the inhibition is 71% in test [1] and 23% in test [2].
Take `CC(=O)c1cc(C(C)=O)c(OCCCCC#N)cc1O`: the figures for the inhibition in test [1] and in test [2] were 8% and 0%, respectively.
On the same counts, the results for `C=CCc1cc(C(C)=O)c(O)cc1OCCCCC#N` are 92% and 57%.
The corresponding values for `CCc1cc(C(C)=O)c(O)cc1OCCCCCCC(=O)Nc1nn[nH]n1` are 101% and 83%.
Turning to `C=CCc1cc(C(C)=O)c(O)cc1OCc1ccccc1C#N`, the inhibition came out at 47% in test [1] and 6% in test [2].
For the molecule `CCCc1cc(C(C)=O)ccc1OCCCCC#N`, the inhibition in test [1] came to 44%; in test [2] it was 19%.
On the same counts, the results for `C=CCc1cc(C(=O)CC)c(O)cc1OCCCCC#N` are 77% and 36%.
On the same counts, the results for `CC(=O)c1cc(CC(C)O)c(OCCCCC#N)cc1O` (stereo unspecified) are 10% and 6%.
The corresponding values for `CC(=O)c1cc(C)c(OCCCCC#N)cc1O` are 79% and 35%.
`CCCc1cc(C(C)=O)c(O)cc1OCCCCC(=O)O`: the inhibition in test [1] amounted to 11%; in test [2], 0%.
On the same counts, the results for `C=CCc1cc(C(C)=O)c(OC)cc1OCCCCC#N` are 13% and 8%.
The corresponding values for `CCc1cc(C(C)=O)c(O)cc1OCCCCCC[S+](C)[O-]` (stereo unspecified) are 92% and 50%.
On the same counts, the results for `CSCc1cc(C(C)=O)c(O)cc1OCCCCCCC#N` are 97% and 64%.
`CCc1cc(C(C)=O)c(O)cc1Oc1cccc(C#N)c1`: the inhibition in test [1] stood at 11%; in test [2], 8%.
The corresponding values for `CCCc1cc(C(C)=O)c(Cl)cc1OCCCCC#N` are 35% and 13%.
On the same counts, the results for `C=CCc1cc(C(C)=O)c(O)cc1OCCCCCC(=O)N(C)C` are 92% and 54%.
On the same counts, the results for `C#CCCCCOc1cc(O)c(C(C)=O)cc1CC=C` are 74% and 29%.
As to `CCCc1cc(C(C)=O)c(O)cc1OCCCCN`, the inhibition in test [1] was 6%; in test [2], 0%.
In the case of `CC(=O)c1cc(CO)c(OCCCCCCC#N)cc1O`, the inhibition came out at 40% in test [1] and 8% in test [2].
Regarding `CCc1cc(C(C)=O)c(O)cc1OCCCCc1nnn[nH]1`, the inhibition in test [1] worked out at 49%; in test [2], 19%.
On the same counts, the results for `C=CCc1cc(C(C)=O)c(O)cc1OCc1ccc(CC#N)cc1` are 30% and 17%.
The corresponding values for `CCCCc1cc(C(C)=O)c(O)cc1OCCCCC#N` are 41% and 13%.
The corresponding values for `CCCCCCc1cc(C(C)=O)c(O)cc1OCCCCC#N` are 51% and 13%.
As for `CCCCCc1cc(C(C)=O)c(O)cc1OCCCCC#N`, the results for the inhibition in test [1] and in test [2] were 31% and 14%, respectively.
On the same counts, the results for `C=CCc1cc(C(C)=O)c(O)cc1OCCCCCC#N` are 81% and 41%.
